# Assay results as given in ChEMBL document CHEMBL1128359, “Dicarboxylic acid dipeptide neutral endopeptidase inhibitors” (J Med Chem, 1995).
# Biological target: T1, Neprilysin (Rattus norvegicus) (UniProt P07861)
# T1 sequence (whole entry): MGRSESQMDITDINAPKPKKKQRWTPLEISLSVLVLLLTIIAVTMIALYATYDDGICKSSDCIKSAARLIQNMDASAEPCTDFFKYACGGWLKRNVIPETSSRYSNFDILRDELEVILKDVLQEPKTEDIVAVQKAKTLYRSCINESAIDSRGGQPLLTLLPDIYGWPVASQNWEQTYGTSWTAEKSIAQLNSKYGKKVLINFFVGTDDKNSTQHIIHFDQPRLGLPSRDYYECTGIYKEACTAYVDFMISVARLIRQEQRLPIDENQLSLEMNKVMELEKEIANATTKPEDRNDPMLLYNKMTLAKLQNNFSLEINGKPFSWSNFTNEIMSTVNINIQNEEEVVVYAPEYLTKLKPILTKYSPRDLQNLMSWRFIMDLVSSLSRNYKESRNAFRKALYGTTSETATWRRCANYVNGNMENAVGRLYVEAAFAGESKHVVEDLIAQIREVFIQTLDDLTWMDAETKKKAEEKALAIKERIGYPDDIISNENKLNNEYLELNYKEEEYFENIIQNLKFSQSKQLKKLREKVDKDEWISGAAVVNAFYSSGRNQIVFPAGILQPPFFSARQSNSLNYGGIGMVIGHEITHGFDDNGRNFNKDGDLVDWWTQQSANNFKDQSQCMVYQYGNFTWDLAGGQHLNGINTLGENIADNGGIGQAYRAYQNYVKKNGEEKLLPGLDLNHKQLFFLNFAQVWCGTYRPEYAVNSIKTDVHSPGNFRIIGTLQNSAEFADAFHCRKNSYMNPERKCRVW
# Experiment: The compound was tested in vitro for inhibition of Neutral endopeptidase by using GAAP as substrate
# Details: concentration not given here
# In short: (§1)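 Enzyme source was rat kidney cortex membranes (male Sprague-Dawley), 4.0 μg protein, plus 2.5 μg aminopeptidase M, in 50 mM Tris-HCl pH 7.4. Preincubated with inhibitor 10 min at 25 °C, then GAAP added (final 500 μM) for 25 min at 25 °C. Stopped with fast garnet, colour developed 30 min, OD read at 540 nm. Run in duplicate.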
row,inhibition [%],SMILES
1,43,O=C(O)CCNC(=O)C(Cc1ccc(-c2nccs2)cc1)CC(Cc1ccc(-c2nccs2)cc1)C(=O)O (stereo not drawn)
2,52,O=C(O)C1CCC(NC(=O)C(Cc2ccccc2)CC(Cc2ccccc2)C(=O)O)CC1 (stereo not drawn)

# Biological target: T2, Neprilysin (Rattus norvegicus, UniProt P07861)
# T2 sequence (P07861 whole entry): T1 sequence (whole entry)
# Experiment: The compound was tested in vitro for inhibition of Neutral endopeptidase by using Leu enkephalin as substrate
# Details: not given
# In short: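 NEP (30 ng) preincubated 10 min with inhibitor in 50 mM Tris-HCl pH 7.4. Substrate disappearance followed by 6 min isocratic RP-HPLC on a C4 column. Duplicates.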
row,IC50 [nM],SMILES
1,0.81,O=C(O)CCNC(=O)[C@H](Cc1ccc(-c2ccccc2)cc1)NCP(=O)(O)O
2,0.7,O=C(O)CCNC(=O)[C@@H](CCC(=O)O)Cc1ccc(-c2ccccc2)cc1
3,9,O=C(O)CCNC(=O)[C@H](Cc1ccccc1)C[C@@H](Cc1ccccc1)C(=O)O

# Biological target: T2, Neprilysin
# Experiment: The compound was tested for inhibition of Neutral endopeptidase by using GAAP as substrate
# Details: not given
# In short: as §1
row,IC50 [nM],SMILES
1,155,O=C(O)CCNC(=O)[C@@H](CCC(=O)O)Cc1ccc(-c2ccccc2)cc1
2,1200,O=C(O)CCNC(=O)[C@H](Cc1ccccc1)C[C@@H](Cc1ccccc1)C(=O)O

# Biological target: T2, Neprilysin
# Experiment: In vitro inhibition of rat neutral endopeptidase by using GAAP as substrate
# Details: not given
# In short: as §1
row,SMILES,IC50 [nM]
1,C[C@H](C[C@@H](Cc1ccc(-c2ccccc2)cc1)NC(=O)CCCCC(=O)O)C(=O)O,324
2,O=C(O)CCNC(=O)C(Cc1ccc(Oc2ccccc2)cc1)CC(Cc1ccc(Oc2ccccc2)cc1)C(=O)O (stereo not drawn),203
3,O=C(O)CCNC(=O)[C@H](Cc1ccc(-c2ccccc2)cc1)C[C@@H](Oc1ccccc1)C(=O)O (stereo in doubt; 8f),> 1000
4,C[C@H](C[C@@H](Cc1ccc(-c2ccccc2)cc1)NC(=O)CC(=O)O)C(=O)O,92
5,O=C(O)C1CCC(NC(=O)C(Cc2ccc(-n3cccc3)cc2)CC(Cc2ccc(-n3cccc3)cc2)C(=O)O)CC1 (stereo not drawn),515
6,O=C(O)CCNC(=O)C(Cc1ccc(-c2nccs2)cc1)CC(Cc1ccc(-c2nccs2)cc1)C(=O)O (stereo not drawn),> 1000
7,O=C(O)CCC(=O)N[C@H](Cc1ccccc1)C[C@@H](Cc1ccccc1)C(=O)O,4000
8,C[C@H](C[C@@H](Cc1ccc(-c2ccccc2)cc1)NC(=O)CCCC(=O)O)C(=O)O,90
9,O=C(O)CCNC(=O)C(Cc1ccccc1)CC(Cc1ccccc1)C(=O)O (stereo not drawn),1200
10,O=C(O)CCNC(=O)[C@@H](CCC(=O)O)Cc1ccc(-c2ccccc2)cc1,155
11,CO[C@H](C[C@@H](Cc1ccc(-c2ccccc2)cc1)C(=O)NCCC(=O)O)C(=O)O (stereo in doubt; 8h),> 1000
12,CC(C)c1ccc(CC(CC(Cc2ccc(C(C)C)cc2)C(=O)NCCC(=O)O)C(=O)O)cc1 (stereo not drawn),489

# More lines, now with the values ahead:
row,IC50 [nM],SMILES
1,66,CCCC[C@H](C[C@@H](Cc1ccc(-c2ccccc2)cc1)C(=O)NCCC(=O)O)C(=O)O
2,54,Cc1ccc([C@H](C[C@@H](Cc2ccc(-c3ccccc3)cc2)C(=O)NCCC(=O)O)C(=O)O)cc1
3,54,COc1ccc(C[C@H](C[C@@H](Cc2ccc(-c3ccccc3)cc2)C(=O)NCCC(=O)O)C(=O)O)cc1OC
4,49,CO[C@H](C[C@@H](Cc1ccc(-c2ccccc2)cc1)NC(=O)CCCC(=O)O)C(=O)O
5,49,O=C(O)CCNC(=O)C(Cc1ccc(-c2ccccc2)cc1)CC(Cc1ccc(-c2ccccc2)cc1)C(=O)O (stereo not drawn)
6,46,COCC[C@H](C[C@@H](Cc1ccc(-c2ccccc2)cc1)C(=O)NCCC(=O)O)C(=O)O
7,44,O=C(O)CCNC(=O)[C@H](Cc1ccc(-c2ccccc2)cc1)C[C@@H](Oc1ccccc1)C(=O)O (stereo in doubt; 8e)
8,42,CO[C@H](C[C@@H](Cc1ccc(-c2ccccc2)cc1)C(=O)NCCC(=O)O)C(=O)O (stereo in doubt; 8g)
9,41,C[C@H](C[C@@H](Cc1ccc(-c2ccccc2)cc1)C(=O)NCCC(=O)O)C(=O)O
10,36,O=C(O)CCNC(=O)C(Cc1ccc(-n2cccc2)cc1)CC(Cc1ccc(-n2cccc2)cc1)C(=O)O (stereo not drawn)
11,21,CCCC[C@H](C[C@@H](Cc1ccc(-c2ccccc2)cc1)C(=O)NCC(O)C(=O)O)C(=O)O (stereo partly drawn)
12,19,O=C(O)CCNC(=O)[C@H](Cc1ccc(-c2ccccc2)cc1)C[C@@H](Cc1ccc(-c2nccs2)cc1)C(=O)O
13,11,COc1ccc(C[C@H](C[C@@H](Cc2ccc(-c3ccccc3)cc2)C(=O)NCC(O)C(=O)O)C(=O)O)cc1OC (stereo partly drawn)

# Biological target: T2, Neprilysin
# Experiment: The compound was tested in vitro for inhibition of Neutral endopeptidase by using ANF(atrial natriuretic factor) as substrate
# Details: not given
# In short: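 NEP (5.0 μg) preincubated 10 min with inhibitor in 50 mM Tris-HCl pH 7.4. Reaction started with r-ANF (final 20 μM) and run 10 min at 37 °C, then stopped with 0.6% TFA. Substrate loss measured by 3 min isocratic RP-HPLC on a C4 cartridge. Run in duplicate.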
row,IC50 [nM],SMILES
1,2,O=C(O)CCNC(=O)[C@H](Cc1ccc(-c2ccccc2)cc1)NCP(=O)(O)O
